Test results taken from ChEMBL document CHEMBL5338714, “Design, synthesis and biological evaluation of biphenyl-benzamides as potent FtsZ inhibitors” (Eur J Med Chem, 2022).
In brackets after ≈: the same amount, converted by molar mass. Activity calls are given as the source filed them. The calls are words filed in the database; no cut-off is given here.

Tests used:
[1] = Metabolic stability in human liver microsomes assessed as intrinsic clearance preincubated for 5 mins followed by NADPH addition measured upto 45 mins by LC/MS analysis; type: ADME, Microsome; settings: time < 50 min, read-out: CLH
Summary of the method: (§1)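 Liver microsomes at 0.75 mg/mL final protein, with test article and NADPH regeneration system (6 mM) in 100 mM phosphate buffer, pH 7.4. Preincubated 5 min at 37 °C, then started with NADPH. Quenched with acetonitrile containing internal standard at 5, 15, 30 and 45 min, centrifuged, and percent remaining measured by LC/MS. Ketanserin served as reference.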

Staphylococcus aureus [2] = assay: Selectivity ratio of MBC for Staphylococcus aureus ATCC25923 to MIC for Staphylococcus aureus ATCC25923; type: functional
Summary of the method: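 After 24 h of broth microdilution, 5 µL from clear wells plated on LB agar and incubated aerobically for 24 h at 37 °C. MBC is the lowest concentration with no colonies. Ratio is MBC over MIC, with ≤4 taken as bactericidal and >4 as bacteriostatic.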

[3] = target: T1, Cell division protein FtsZ (Staphylococcus aureus) (UniProt P0A031); assay: Inhibition of recombinant Staphylococcus aureus FtsZ-mediated GTPase activity preincubated for 10 mins followed by GTP addition measured after 30 mins by absorbance based assay; settings: dose <= 35.0 µg/ml, time 40.0 min
T1 sequence (whole entry): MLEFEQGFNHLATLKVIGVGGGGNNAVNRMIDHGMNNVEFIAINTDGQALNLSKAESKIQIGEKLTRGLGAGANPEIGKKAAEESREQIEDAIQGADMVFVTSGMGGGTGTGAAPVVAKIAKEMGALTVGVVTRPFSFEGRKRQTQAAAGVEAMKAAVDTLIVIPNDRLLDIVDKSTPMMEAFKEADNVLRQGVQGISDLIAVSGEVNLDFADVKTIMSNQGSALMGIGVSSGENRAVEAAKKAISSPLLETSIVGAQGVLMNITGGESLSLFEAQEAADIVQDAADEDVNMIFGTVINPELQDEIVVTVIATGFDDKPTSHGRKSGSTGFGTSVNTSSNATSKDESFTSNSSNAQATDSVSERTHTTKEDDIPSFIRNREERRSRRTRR
Summary of the method: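 S. aureus FtsZ (6 µM) preincubated 10 min at room temperature with a range of compound concentrations in 50 mM Hepes-KOH. KCl 300 mM, MgCl2 5 mM and GTP 1 mM then added, 30 min at 37 °C. Reaction quenched with Cytophos reagent for 10 min; released phosphate read at 620 nm.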

[4] = target: T1, Cell division protein FtsZ (Staphylococcus aureus); assay: Inhibition of recombinant Staphylococcus aureus FtsZ assessed as FtsZ polymerization at 10 ug/ml in presence of GTP by absorbance based turbidity assay; settings: dose 10.0 µg/ml
Summary of the method: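 Recombinant S. aureus FtsZ (12 µM) with 1 mM GTP and compound in 50 mM Hepes, 50 mM KCl, 5 mM MgCl2. Polymerization followed continuously at 25 °C as light scattering (A340).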

[5] = Bioavailability in ICR mouse at 5 mg/kg, po measured for 0.25 to 24 hrs by LC-MS/MS analysis; type: ADME, organism-based; settings: in vivo, time 0.25-24 hrs
Summary of the method: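 Male ICR mice dosed orally with a solution of 5% DMSO, 4% ethanol, 5% Cremophor EL and 86% water. Blood collected at 15, 30 min, 1, 2, 4, 6, 8 and 24 h; plasma stored at -20 °C. Plasma levels measured by LC-MS/MS; parameters by non-compartmental analysis, with bioavailability relative to the 1 mg/kg iv dose.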

[6] = Clearance in ICR mouse at 1 mg/kg, iv measured for 0.08 to 24 hrs by LC-MS/MS analysis; type: ADME, organism-based; settings: in vivo, time 0.08-24 hrs
Summary of the method: (§2)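 Male ICR mice, single intravenous dose formulated in 5% DMSO, 4% ethanol, 5% Cremophor EL, 86% water. Blood sampled at 5, 15, 30 min, 1, 2, 4, 8 and 24 h; plasma stored at -20 °C. Compound quantified by LC-MS/MS, with parameters from non-compartmental analysis.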

[7] = target: T1, Cell division protein FtsZ (Staphylococcus aureus); assay: Inhibition of recombinant Staphylococcus aureus FtsZ assessed as FtsZ polymerization at 10 ug/ml preincubated for 10 mins followed by GTP addition measured after 20 mins by TEM analysis; settings: dose 10.0 µg/ml, time 30.0 min
Summary of the method: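 Recombinant S. aureus FtsZ (12 µM) preincubated 10 min at room temperature with compound in DMSO, in 50 mM Hepes-KOH pH 6.8. KCl 50 mM, MgCl2 5 mM and GTP 1 mM then added, 20 min at 37 °C. Samples placed on glow-discharged carbon grids, stained with 1% phosphotungstic acid, imaged by TEM.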

[8] = Metabolic stability in mouse liver microsomes assessed as compound remaining preincubated for 5 mins followed by NADPH addition measured immediately by LC/MS analysis; type: ADME, Microsome; settings: read-out: Stability
Staphylococcus aureus [9] = assay: Antibacterial activity against methicillin-resistant Staphylococcus aureus shhsE1 assessed as bacterial growth inhibition incubated for 18 hrs by CLSI based broth microdilution method; type: functional
Summary of the method: (§3)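 Broth microdilution to CLSI guidelines. Log-phase bacteria grown in Mueller Hinton broth, diluted, then exposed to 2-fold serial dilutions of compound (128 to 0.25 µg/mL or 2 to 0.004 µg/mL). Incubated aerobically 18 h at 37 °C. Growth read as OD600. MIC = lowest concentration giving ≥90% growth inhibition. Three independent assays.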

Staphylococcus aureus [10] = assay: Antibacterial activity against Staphylococcus aureus ATCC29213 assessed as bacterial growth inhibition incubated for 18 hrs by CLSI based broth microdilution method; type: functional
Summary of the method: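 CLSI broth microdilution. Log-phase bacteria in Mueller Hinton broth added to 2-fold serial dilutions spanning 128 to 0.25 or 2 to 0.004 µg/mL. Incubated aerobically for 18 h at 37 °C, then OD600 read. MIC is the lowest concentration giving ≥90% growth inhibition; three independent assays.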

[11] = Tmax in ICR mouse at 1 mg/kg, iv measured for 0.08 to 24 hrs by LC-MS/MS analysis; type: ADME, organism-based; settings: in vivo, time 0.08-24 hrs; summary of the method: as §2
[12] = Metabolic stability in human liver microsomes assessed as half life preincubated for 5 mins followed by NADPH addition measured upto 45 mins by LC/MS analysis; type: ADME, Microsome; settings: time < 50 min; summary of the method: as §1
[13] = Cytotoxicity against African green monkey Vero cells assessed as reduction in cell viability incubated for 72 hrs by alamar blue staining based assay; type: toxicity; settings: chlorocebus sabaeus
Summary of the method: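 Vero cells seeded at about 2 × 10^3 per well, 37 °C, 5% CO2. Compound added after 24 h and incubated 72 h. AlamarBlue (1:10 v/v) then added for 3 h in the dark, read at Ex/Em 560/590 nm. CC50 is the lowest concentration causing 50% loss of viability.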

Staphylococcus aureus [14] = assay: Antibacterial activity against ampicillin-resistant Staphylococcus aureus 669 assessed as bacterial growth inhibition incubated for 18 hrs by CLSI based broth microdilution method; type: functional; summary of the method: as §3

In the case of `Cc1cc(Cl)ccc1-c1cccc(COc2ccc(F)c(C(N)=O)c2F)c1`, the CLint scaled [1] is reported as 15.5 mL/min/kg, the Selectivity ratio (Staphylococcus aureus [2]) is reported as 2 and the inhibition [3] is reported as “Active”. For the same molecule, the inhibition [4] was “Active”, the bioavailability [5] was 61.2% and the CL [6] was 94.713 mL/min/kg. For the same molecule, the inhibition [7] was “Active”, the remaining at 0 min [8] was 100% and the MIC (Staphylococcus aureus [9]) was 0.125 µg/mL (≈ 0.322 µM). For the same molecule, the MIC (Staphylococcus aureus [10]) was 0.25 µg/mL (≈ 0.645 µM), the Tmax [11] was 4.98 min and the half-life [12] was 112 min. It also gave a CC50 at 72 h [13] of over 20 µg/mL and an MIC (Staphylococcus aureus [14]) of 0.06 µg/mL (≈ 0.155 µM).
